Only some compounds are listed: those with a hit (about 2.6% of all), similar ones and a draw of the others.
SR-BI DiI inh – inhibitors of mouse SR-BI mediated HDL lipid uptake; Q61009; ldlA[mSR-BI] CHO cells, DiI-HDL uptake fluorescence, 3 h; inhibition, % at 12.5 µM; 0.96% of 320,000 active; AID 488896;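 active means mean replicate inhibition of at least 70% and a set share of replicates each scoring 70 or more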;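 further: 0% = median of neutral control wells and 100% = median of positive control wells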
Target sequence (Q61009 whole entry, looked up): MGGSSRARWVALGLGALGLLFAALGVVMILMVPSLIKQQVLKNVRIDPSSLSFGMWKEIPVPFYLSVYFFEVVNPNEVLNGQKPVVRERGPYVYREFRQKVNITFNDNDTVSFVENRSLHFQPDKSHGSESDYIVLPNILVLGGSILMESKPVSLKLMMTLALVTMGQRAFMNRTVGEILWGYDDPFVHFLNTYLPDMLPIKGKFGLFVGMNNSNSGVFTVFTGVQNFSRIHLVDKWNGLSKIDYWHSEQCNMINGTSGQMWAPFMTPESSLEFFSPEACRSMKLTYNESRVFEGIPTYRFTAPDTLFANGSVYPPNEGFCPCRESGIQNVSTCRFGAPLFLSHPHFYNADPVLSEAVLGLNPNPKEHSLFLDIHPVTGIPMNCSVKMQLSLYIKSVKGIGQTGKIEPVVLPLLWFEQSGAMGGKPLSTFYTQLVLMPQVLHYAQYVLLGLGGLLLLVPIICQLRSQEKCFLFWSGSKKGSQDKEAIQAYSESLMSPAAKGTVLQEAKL
PvdQ acylase – P. aeruginosa PvdQ acylase inhibition | 0.063% of 340,000 active | AID 488965 | purified PvdQ acylase, fluorescence plate reader | inhibition, % at 10 µM; in the data active means inhibition above about 30%, passing the limit was not always enough;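 further: 0% = vehicle neutral wells and 100% = reference inhibitor wells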
rRNA inh HTS – inhibitors of bacterial rRNA selective over humanized ribosomes; E. coli WT GFP vs humanized-ribosome RFP mutants, fluorescence, 24 h; active compounds read low; DMSO median 0, no signal -100; GFP signal change (wild-type ribosome), % (concentration not given with the values); 1.6% of 350,000 active;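 active means significant combined selectivity score with lowered wild-type GFP, culture density cut under 30%, mutant RFP and density less affected; inactive means any of these conditions unmet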
XiGFP reactiv – reactivates the inactive X chromosome in mouse fibroblasts. XiGFP mouse fibroblasts, % GFP-positive cells imaging, 3 d; cells co-treated with 5-aza-dC sensitizer; scaled so ellipticine positive control = 100%. activation, % at 7.58 µM. 0.055% of 360,000 active;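 active means mean normalized replicate activation at least 10% and every replicate at or above 10%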;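 further: 0% = median of on-plate neutral control wells and 100% = ellipticine 6 µM median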
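assay system = SV40-immortalized XiGFP fibroblast cells, line 68-5-11 | buffer or medium = DMEM plus 5-aza-dC sensitizer | doses = single-point pinned compound dosing | times = 3-day compound exposure, then 15 min fixation at room temperature | benchmarks = positive control ellipticine, 6 µM final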
dFosB act-1 – enhances mouse delta FosB homodimer DNA binding; activation, % at 25 µM; 0.99% of 340,000 active; purified delta FosB, TAMRA-CDK5 oligo fluorescence polarization; percent of positive-control signal above neutral wells; P13346;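 active means mean activation above about 17%, with every replicate also reaching it, limit read from the data, passing the limit was not always enough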
SR-BI DiI-HDL act – activators of SR-BI mediated HDL lipid uptake; 0.096% of 320,000 active; AID 504775; activation, % at 12.5 µM; CHO ldlA[mSR-BI] cells, DiI-HDL uptake fluorescence, 3 h; 100 = double the neutral-control signal;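 active means mean replicate activation of at least 60% and every replicate at or above 60%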;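 further: 0% = median plate neutral-control signal and 100% = twice that signal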
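Material: SR-BI-overexpressing, LDLR-lacking CHO cells | Dosing: Single compound concentration, delivered by pin transfer | Probe or stimulus: Labelled HDL, 10 µg/mL | Signal: Bottom-read cell fluorescence after medium removal, ex 550/em 595 nm | Schedule: 3 h, 37 °C | Evaluation: HDL uptake via cellular fluorescence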
dFosB act-2 – enhances mouse delta FosB homodimer binding to DNA | shares compounds with dFosB act-1 | purified delta FosB, TAMRA-CDK5 oligo fluorescence polarization; normalised: neutral wells 0, positive control 100 | activation, % at 24.9 µM | 2,400 tested, under 10 active | AID 588690;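 active means highest replicate activation at or above 34% and every replicate reaching that threshold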;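 further: higher polarization means more probe DNA bound by delta FosB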
An asterisk follows results filed as active; . = not tested or not shown.

SMILES | SR-BI DiI inh | PvdQ acylase | rRNA inh HTS | XiGFP reactiv | dFosB act-1 | SR-BI DiI-HDL act | dFosB act-2
O=C(COc1ccc(Cl)cc1)Nc1ccc2oc(-c3ccncc3)nc2c1 | 40.5 | -11.8 | . | . | 37.1* | -40.5 | -0.8
CCOc1ccc(-n2nc3ccc(NC(=O)c4ccc5c(c4)OCCO5)cc3n2)cc1 | 67.2 | 14.3 | . | . | 98.6* | -67.2 | -10.4
CC(C)Cc1nnc(NC(=O)CSc2nc(-c3ccccc3)cc(=O)[nH]2)s1 | -9.2 | -14.1 | 3.6 | 0.6 | 48.9* | 9.2 | 0.7
C/C(CC(=O)Nc1ccc(Br)cc1)=N\NC(=O)c1cccc(O)c1 | -3.9 | -4.9 | -7.9 | -0.1 | -7.7 | 3.9 | .
Cc1c(NS(=O)(=O)c2cc(C(=O)Nc3ccc(F)cc3Cl)ccc2Cl)c(=O)n(-c2ccccc2)n1C | -23.1 | -7.5 | 0.6 | 0.0 | -7.9 | 23.1 | .
C[C@H](CO)N1C[C@H](C)[C@H](CN(C)C(=O)Nc2ccc3c(c2)OCO3)Oc2ccc(NC(=O)C3CC3)cc2C1=O | . | . | -2.5 | 2.1 | . | . | .
O=C(NNC(=S)Nc1ccccc1Cl)c1ccccc1Cl | -11.0 | 1.8 | -25.4 | 0.1 | -1.9 | 11.0 | .
CCOc1ccc(NC(=O)c2ccc(NC(=O)Cc3n[nH]c(=O)c4ccccc34)cc2)cc1 | 39.5 | -18.7 | 3.5 | 0.1 | 110.7* | -39.5 | -7.4
O=C(/C=C/c1ccc([N+](=O)[O-])cc1)Oc1ccc(/C=N/NC(=O)c2ccncc2)cc1 | 9.3 | -3.9 | 8.8 | 0.0 | 26.3* | -9.3 | 6.1
CCc1ccc(NC(=O)c2c(C(=O)Nc3ccccc3)sc3nc(C)cc(=O)n23)cc1 | 41.9 | -13.6 | 13.1 | 0.0 | 35.0* | -41.9 | -0.6
CCCCCNCC(=O)Nc1cccc(C(=O)Nc2cccc(C(F)(F)F)c2)c1 | 14.5 | -14.8 | -52.1 | 0.1 | -123.5 | -14.5 | .
COc1ccc2cc3cc(C(=O)NCc4ccc5c(c4)OCO5)oc3nc2c1 | -0.3 | -5.5 | . | . | 17.1* | 0.3 | -1.1
Cc1ccc2nc(NC(=O)c3ccc(Cl)s3)sc2c1 | 6.5 | -2.3 | 0.0 | -0.2 | 25.9* | -6.5 | -0.7
COc1ccccc1-c1cc(-c2ccc(C)cc2)nc(SCc2nnc(-c3ccccc3)o2)c1C#N | -0.2 | -8.0 | . | . | -2.7 | 0.2 | .
COc1ccc(CNc2cccc3[nH]c(C(F)(F)F)nc23)cc1 | 24.1 | -14.6 | 3.5 | 0.4 | -9.3 | -24.1 | .
COc1cccc(COC(=O)c2ccc(S(=O)(=O)N3CCC(C)CC3)cc2)c1OC | -1.7 | -10.8 | 3.1 | 0.1 | 6.3 | 1.7 | .
Cc1cc(C)n(CC(O)Cn2c3ccc(Cl)cc3c3cc(Cl)ccc32)c(=O)n1 (stereo not given) | 37.5 | 4.3 | . | . | 25.1* | -37.5 | 0.8
Cc1nc2ccc(N)cc2c(=O)n1Cc1ccc(Cl)cc1 | -1.6 | 7.5 | . | . | -6.6 | 1.6 | .
CCOC(=O)c1ccc(NC(=O)CSc2nc(=O)n3cccc(C)c3n2)cc1 | 2.5 | -5.4 | -10.0 | 0.0 | 28.8* | -2.5 | 3.1
CCOC(=O)c1ccc(NC(=O)CSc2nc(N3CCOCC3)nc(N3CCOCC3)n2)cc1 | -10.6 | -15.3 | 12.5 | 0.1 | 24.3* | 10.6 | 1.8
O=C1NC(=O)/C(=C\c2ccc(OCc3cccc([N+](=O)[O-])c3)cc2)N1 | 17.6 | -15.0 | -5.7 | -0.2 | 31.5* | -17.6 | 7.6
Cc1oc(-c2ccccc2F)nc1CS(=O)CC(=O)NC1CC1 (stereo not given) | -5.2 | -2.8 | 4.1 | 0.0 | -3.5 | 5.2 | .
Cc1nc2sc(C(=O)O)c(N)c2c2c1COC(C)(C)C2 | 8.5 | -6.1 | . | . | 6.5 | -8.5 | .
Cn1c2ccccc2c2cnn(CC(=O)Nc3ccc(F)cc3F)c(=O)c21 | 20.0 | -11.7 | 17.5 | 0.1 | 20.6* | -20.0 | 3.4
NC(=O)CC(NC(=O)Cc1ccc(Br)cc1)c1ccc(NCc2ccc(F)cc2)c([N+](=O)[O-])c1 (stereo not given) | -30.4 | -14.0 | 8.6 | 0.0 | 53.3* | 30.5 | 7.6
SMILES | SR-BI DiI inh | PvdQ acylase | rRNA inh HTS | XiGFP reactiv | dFosB act-1 | SR-BI DiI-HDL act | dFosB act-2
CC(=O)c1cnc2nc(SCc3ccc(Cl)cc3)nn2c1C | -3.9 | -20.6 | -35.5 | 0.3 | -1.7 | 3.9 | .
CCCCCOC(=O)C(C)c1c(C)[nH]c(=S)[nH]c1=O (stereo not given) | -13.4 | -0.3 | . | . | -1.4 | 13.4 | .
CCCCNc1ccc2c(c1)OC[C@@H](CC(C)C)NS2(=O)=O | . | . | -2.2 | 0.0 | . | . | .
Cc1c(CC(=O)NCCCC(=O)O)c(=O)oc2cc3oc4c(c3cc12)CCCC4 | 14.9 | -16.0 | -5.1 | 0.0 | 6.8 | -14.9 | .
N#CNC(N)=Nc1cccc(Cl)c1 | 37.2 | 1.0 | . | . | 21.9* | -37.2 | -6.6
O=C1COc2ccc(C(=O)CSc3nc4ccccc4c(=O)n3-c3ccc(Cl)c(Cl)c3)cc2N1 | 22.4 | -6.3 | 1.9 | 0.0 | 56.3* | -22.4 | 1.1
O=C(O)c1ccc(-n2nc(C(F)(F)F)c3c2CCCC3)cc1 | -13.5 | -2.6 | -22.4 | 0.3 | 3.5 | 13.5 | .
CCOc1ccc(CCNC(=O)c2nnn(CC(=O)Nc3c(C)cc(C)cc3C)c2N)cc1OCC | 19.8 | 2.5 | 5.6 | 0.0 | 28.7* | -19.8 | 2.2
Cc1ccc(C(c2nnnn2C2CCCCC2)N2CCN3CCCC3C2)cc1 (stereo not given) | -2.3 | 4.0 | . | . | -1.0 | 2.3 | .
C=CCN(C(=O)COc1ccccc1)c1nnc(-c2ccncc2)s1 | 15.8 | -1.1 | . | . | 22.4* | -15.8 | 1.3
Cc1ccc(C2=NOC3(CC(=O)N(c4ccc(C)cc4)C3=O)C2)cc1 (stereo not given) | -25.5 | 10.0 | 16.0 | -0.1 | 29.1* | 25.5 | 4.7
CC(=O)NC1=NC(=O)/C(=C/c2cc(C)n(-c3cccc(C(=O)O)c3)c2C)S1 | -13.3 | -0.2 | -1.1 | 0.0 | -16.1 | 13.3 | .
COc1ccc(CC(=O)Nc2ccc(-c3nnc(-c4ccccc4)o3)cc2)cc1OC | 24.9 | -19.2 | 13.8 | . | 119.8* | -24.9 | -7.0
Cc1nc(C)n(C(=O)N(c2ccccc2)c2ccccc2)n1 | -0.3 | -8.2 | . | . | 3.3 | 0.3 | .
COc1ccc(C(=O)CSc2ccc(-c3ccccc3)nn2)cc1 | -9.9 | 3.6 | . | 0.3 | 1.9 | 9.9 | .
CCOC(=O)N1CCN(C(c2ccnc3ccccc23)c2nnnn2-c2ccc3c(c2)OCCO3)CC1 (stereo not given) | . | . | 7.0 | 0.2 | . | . | .
Fc1ccc(C2=Nc3cccc4cccc(c34)N2)cc1 | -36.0 | 8.3 | 11.9 | 0.2 | 12.8 | 36.0 | .
O=C(NNC(=O)c1ccc(-c2ccccc2)cc1)Nc1ccc(F)cc1F | -12.7 | -10.7 | 6.2 | 0.0 | 30.0* | 12.7 | -3.0
Cc1ccccc1S(=O)(=O)N(C)C[C@@H]1OCc2ccccc2-c2c(n(C)c3ccccc23)C(=O)N([C@H](C)CO)C[C@@H]1C | . | . | 6.2 | 0.0 | . | . | .
O=C(CSc1nnnn1-c1ccccc1)Nc1nsc(-c2ccc(Cl)cc2)n1 | 4.4 | -12.6 | . | . | 58.2* | -4.4 | 2.2
COc1ccc(CNC(=O)CCCCCNc2nc(=S)[nH]c3ccccc23)cc1 | 17.7 | 4.7 | . | 0.0 | 38.8* | -17.7 | 2.4

Source: PubChem
